# Reference: article PMC11327602 (Heliyon, 2024)
# “And” between values parts separate entries of the source, which are not always exact repeats. Identical values can stand only once.
# Legend:
# [1] = DPPH free radical scavenging activity; conditions: for IC50: read-out: DPPH scavenging IC50
# ABTS method = conditions: for IC50: read-out: ABTS scavenging IC50
# [2] = target: Bacillus Pasteurii urease (Sporosarcina pasteurii, UniProt P41020); assay: Urease inhibition assay; type: biochemical; conditions: Enzyme (SEM ±) B.P Urease, IC50, mean ± SEM, 3 experiments
# Chain of Bacillus Pasteurii urease (P41020 whole entry): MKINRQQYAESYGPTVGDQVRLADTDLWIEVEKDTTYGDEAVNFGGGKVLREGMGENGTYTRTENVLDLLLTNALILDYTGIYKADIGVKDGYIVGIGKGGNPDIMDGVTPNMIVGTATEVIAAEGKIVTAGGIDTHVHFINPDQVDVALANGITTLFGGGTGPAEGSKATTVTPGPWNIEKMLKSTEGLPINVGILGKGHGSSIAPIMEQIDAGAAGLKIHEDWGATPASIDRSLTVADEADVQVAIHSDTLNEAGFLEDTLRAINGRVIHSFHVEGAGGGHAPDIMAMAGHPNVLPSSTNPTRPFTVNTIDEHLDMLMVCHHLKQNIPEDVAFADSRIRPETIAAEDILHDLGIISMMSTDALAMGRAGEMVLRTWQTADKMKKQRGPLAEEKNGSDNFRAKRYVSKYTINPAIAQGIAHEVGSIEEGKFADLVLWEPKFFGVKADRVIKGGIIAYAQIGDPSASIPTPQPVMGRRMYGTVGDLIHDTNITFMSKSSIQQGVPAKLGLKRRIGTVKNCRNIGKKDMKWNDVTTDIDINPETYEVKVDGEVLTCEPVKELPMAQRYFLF
# Chain of Bacillus Pasteurii urease (P41021 whole entry partner): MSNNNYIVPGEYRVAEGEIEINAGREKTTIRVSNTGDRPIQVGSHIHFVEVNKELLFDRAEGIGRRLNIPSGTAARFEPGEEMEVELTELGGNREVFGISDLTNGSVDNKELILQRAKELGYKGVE
# Chain of Bacillus Pasteurii urease (P41022 whole entry partner): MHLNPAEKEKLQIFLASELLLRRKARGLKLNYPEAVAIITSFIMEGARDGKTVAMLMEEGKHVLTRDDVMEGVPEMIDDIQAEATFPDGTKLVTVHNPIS
# jack bean urease = jack bean urease (Canavalia ensiformis, UniProt P07374); assay: Urease inhibition assay; type: biochemical; conditions: for IC50: Enzyme (SEM ±) J.B Urease, IC50, mean ± SEM, 3 experiments
# Chain of jack bean urease (P07374 whole entry, looked up): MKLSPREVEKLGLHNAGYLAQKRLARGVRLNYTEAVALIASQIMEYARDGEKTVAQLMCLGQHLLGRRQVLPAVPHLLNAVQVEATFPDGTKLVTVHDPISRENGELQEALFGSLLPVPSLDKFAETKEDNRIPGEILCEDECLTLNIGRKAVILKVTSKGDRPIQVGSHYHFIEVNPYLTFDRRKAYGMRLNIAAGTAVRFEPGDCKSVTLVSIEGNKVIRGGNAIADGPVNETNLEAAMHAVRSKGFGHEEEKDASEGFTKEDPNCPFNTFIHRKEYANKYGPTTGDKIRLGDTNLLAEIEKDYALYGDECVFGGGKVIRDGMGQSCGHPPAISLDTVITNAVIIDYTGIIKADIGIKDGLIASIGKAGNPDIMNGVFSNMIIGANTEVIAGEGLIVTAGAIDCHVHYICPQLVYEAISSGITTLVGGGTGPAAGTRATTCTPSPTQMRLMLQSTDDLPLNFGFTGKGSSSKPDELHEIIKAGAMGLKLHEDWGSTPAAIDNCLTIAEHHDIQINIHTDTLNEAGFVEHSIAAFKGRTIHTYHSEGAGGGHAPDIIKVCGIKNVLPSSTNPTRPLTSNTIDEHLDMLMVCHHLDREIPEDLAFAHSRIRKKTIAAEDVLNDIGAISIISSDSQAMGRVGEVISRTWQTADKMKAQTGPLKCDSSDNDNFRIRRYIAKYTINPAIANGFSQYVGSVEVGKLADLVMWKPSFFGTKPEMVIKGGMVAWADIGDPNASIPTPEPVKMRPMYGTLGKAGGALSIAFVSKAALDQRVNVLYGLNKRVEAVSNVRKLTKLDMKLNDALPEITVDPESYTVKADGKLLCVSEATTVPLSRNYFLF
# α-Glucosidase = α-Glucosidase (Saccharomyces cerevisiae, UniProt P53341); assay: α-Glucosidase inhibition assay; type: biochemical
# Chain of α-Glucosidase (P53341 whole entry): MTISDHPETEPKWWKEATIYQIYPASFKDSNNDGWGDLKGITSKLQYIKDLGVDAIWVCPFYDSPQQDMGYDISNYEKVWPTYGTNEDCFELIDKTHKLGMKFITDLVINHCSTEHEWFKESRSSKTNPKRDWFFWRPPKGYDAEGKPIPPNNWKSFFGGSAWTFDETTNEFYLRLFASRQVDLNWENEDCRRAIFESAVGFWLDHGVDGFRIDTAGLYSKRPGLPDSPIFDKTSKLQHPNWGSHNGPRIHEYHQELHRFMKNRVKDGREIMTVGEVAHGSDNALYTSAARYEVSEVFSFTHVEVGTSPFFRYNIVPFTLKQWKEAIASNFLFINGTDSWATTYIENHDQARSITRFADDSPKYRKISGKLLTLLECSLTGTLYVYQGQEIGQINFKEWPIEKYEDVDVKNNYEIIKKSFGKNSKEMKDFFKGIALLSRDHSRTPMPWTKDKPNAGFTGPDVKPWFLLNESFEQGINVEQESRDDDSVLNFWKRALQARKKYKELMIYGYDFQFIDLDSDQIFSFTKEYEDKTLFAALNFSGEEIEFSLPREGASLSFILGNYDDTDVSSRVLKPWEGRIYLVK
# How it was run: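 Test compound (200–800 μg/mL) pre-incubated 5 min at 37 °C with 2 % w/v starch (sucrose) solution in 0.2 M Tris buffer, pH 8.0. 5 mM p-nitrophenyl-α-D-glucopyranoside added intermittently, then α-glucosidase (1 U/mL), 40 min at 35 °C. Stopped with […]; absorbance read at 405 nm. % inhibition = (control − sample)/control × 100; samples above 50 % taken to IC50.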
# [3] = Superoxide anion scavenging assay; conditions: for IC50: read-out: superoxide anion scavenging IC50
IC50 [1],IC50 (ABTS method),IC50 [2] [µM],Types of inhibition (urease) (jack bean urease),IC50 (jack bean urease) [µM],Type of Inhibition (α-glucosidase and α-amylase) (α-Glucosidase),IC50 [3],SMILES,DPPH % Scavenging ([1]; 25 μM) [%],DPPH % Scavenging ([1]; 50 μM) [%],DPPH % Scavenging ([1]; 75 μM) [%],DPPH % Scavenging ([1]; 100 μM) [%],ABTS % Scavenging (ABTS method; 10 μM) [%],ABTS % Scavenging (ABTS method; 20 μM) [%],ABTS % Scavenging (ABTS method; 30 μM) [%],ABTS % Scavenging (ABTS method; 40 μM) [%],ABTS % Scavenging (ABTS method; 50 μM) [%],superoxide anion % scavenging ([3]; 25 μM) [%],superoxide anion % scavenging ([3]; 50 μM) [%],superoxide anion % scavenging ([3]; 75 μM) [%],superoxide anion % scavenging ([3]; 100 μM) [%]
~39.2 µM and 39.2 µM,40.05 ± 0.08 µM,26.37 ± 0.22,Competitive,24.1 ± 0.34,Non-competitive,45 ± 0.19 µM,"C=CCN(c1nccs1)S(=O)(=O)c1ccc(OC)cc1 [Compound 27, N-allyl-4-methoxy-N-(thiazol-2-yl)benzenesulfonamide]",33.2 ± 0.01,59.6 ± 0.2,75.4 ± 0.2,91.8 ± 0.03,10.02 ± 0.05,19.08 ± 0.03,43.02 ± 0.09,70.02 ± 0.11,93.09 ± 0.02,25 ± 0.17,71 ± 0.25,86 ± 0.03,93 ± 0.52
~48.4 µM and 48.4 µM,~35 µM and 35 µM,36.1 ± 0.43,Non-competitive,29.55 ± 0.12,Competitive,~39 µM and 39 µM,"C=CCN(c1nccs1)S(=O)(=O)c1ccc(Br)cc1 [Compound 28, N-Allyl-4-bromo-N-(thiazol-2-yl)benzenesulfonamide]",48.2 ± 0.09,70.7 ± 0.01,85.3 ± 0.3,91.2 ± 0.06,10.01 ± 0.02,27.3 ± 0.05,48.08 ± 0.9,55.7 ± 0.22,99.06 ± 0.25,25 ± 0.02,66 ± 0.11,77 ± 0.18,99 ± 0.31
52.5 ± 0.11 µM,43.21 ± 0.15 µM,23.02 ± 0.15,Non-competitive,21.22 ± 0.17,Non-competitive,43 ± 0.17 µM,"C=CCN(c1nccs1)S(=O)(=O)c1ccccc1 [Compound 29, N-allyl-N-(thiazol-2-yl)benzenesulfonamide]",34.5 ± 0.21,49.1 ± 0.13,77.2 ± 0.7,93.5 ± 0.08,19.2 ± 0.5,23.07 ± 0.13,45.01 ± 0.19,74.12 ± 0.17,89.19 ± 0.12,28 ± 0.07,73 ± 0.20,85 ± 0.13,96 ± 0.32
52.3 ± 0.21 µM,37.6 ± 0.01 µM,32.3 ± 0.37,Non-competitive,28.1 ± 0.35,Non-competitive,43 ± 0.09 µM,"C=CCN(c1nccs1)S(=O)(=O)c1ccc(Cl)cc1 [Compound 30, N-Allyl-4-chloro-N-(thiazol-2-yl)benzenesulfonamide]",38.5 ± 0.19,46.1 ± 0.11,77.2 ± 0.13,81.2 ± 0.15,23.11 ± 0.02,40.3 ± 0.53,46.01 ± 0.19,59.5 ± 0.20,87.11 ± 0.15,29 ± 0.34,63 ± 0.01,79 ± 0.11,87 ± 0.21
